# Measurements published in ChEMBL document CHEMBL1145396, “High-throughput synthesis and screening of cyclic peptide antibiotics” (J Med Chem, 2007).
# The source made the active and inactive calls. No cut-off for these calls is given here. Square brackets hold non-standard residues; d marks the D form. Peptide text beside a SMILES is read from it. Orn = NCCC[C@H](N)C(=O)O
# Assays:
# Bacillus subtilis [1] = assay: Antimicrobial activity against Bacillus subtilis; assay type: functional
# In short: (§1)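 Microtiter broth assay. Peptide stock in 30% DMSO/water, neutralized with sodium phosphate pH 7.0, added to a 1000-fold diluted overnight bacterial culture (1:5 into final volume). Incubated 7 h at 37 °C. Growth scored visually.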
# Escherichia coli [2] = assay: Antimicrobial activity against Escherichia coli; assay type: functional; in short: as §1
# Enterococcus faecalis [3] = assay: Antimicrobial activity against Enterococcus faecalis; assay type: functional; in short: as §1
# [4] = system: Staphylococcus epidermidis; assay: Antimicrobial activity against Staphylococcus epidermidis; assay type: functional; in short: as §1
# [5] = Toxicity assessed as hemolytic activity in human RBC; assay type: cell-based; conditions: erythrocyte
# In short: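 Peptide stocks were serially diluted 2-fold in water, then mixed with fresh human erythrocytes diluted 100-fold in PBS pH 7.4. Incubated overnight at room temperature and inspected visually for lysis. MHC was taken as the lowest concentration lysing half of the cells.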
# [6] = Ratio of MHC for human RBC to MIC for Bacillus subtilis; assay type: functional
# Bacillus subtilis [7] = assay: Antimicrobial activity against Bacillus subtilis at 32 ug/mL; assay type: functional
# Escherichia coli [8] = assay: Antimicrobial activity against Escherichia coli at 32 ug/mL; assay type: functional, organism-based
# Enterococcus faecalis [9] = assay: Antimicrobial activity against Enterococcus faecalis at 32 ug/mL; assay type: functional, organism-based
# [10] = system: Staphylococcus epidermidis; assay: Antimicrobial activity against Staphylococcus epidermidis at 32 ug/mL; assay type: functional, organism-based
Compound,MIC (Bacillus subtilis [1]),MIC (Escherichia coli [2]),MIC (Enterococcus faecalis [3]),MIC [4],Activity [5],Ratio [6],MIC (Bacillus subtilis [7]),Activity (Escherichia coli [8]),Activity (Enterococcus faecalis [9]),Activity [10],Activity (Bacillus subtilis [7])
CC(C)C[C@@H]1NC(=O)[C@H](CCCN)NC(=O)[C@H](C(C)C)NC(=O)[C@H](Cc2ccc(O)cc2)NC(=O)[C@H](CCC(N)=O)NC(=O)[C@H](CC(N)=O)NC(=O)[C@@H](Cc2ccccc2)NC(=O)[C@H](Cc2ccccc2)NC(=O)[C@@H]2CCCN2C(=O)[C@@H](Cc2ccccc2)NC1=O [TYROCIDINE A] (cyclo(F[dF]NQYV[Orn]L[dF]P)),1 µg/mL,8 µg/mL,1 µg/mL,1 µg/mL,2 µg/mL,2,–,–,–,–,–
CCCNC(=O)C[C@@H]1NC(=O)[C@@H](CCCNC(=N)N)NC(=O)[C@H](Cc2ccccc2)NC(=O)[C@@H]2CCCN2C(=O)[C@@H](Cc2ccccc2)NC(=O)[C@H](Cc2ccc(F)cc2)NC(=O)[C@H](CCCN)NC(=O)[C@H](C(C)C)NC(=O)[C@H](Cc2ccc(O)cc2)NC(=O)CNC1=O [listing 1 of 2 here],–,–,–,–,16 µg/mL,–,–,–,–,–,–
CCCNC(=O)C[C@@H]1NC(=O)[C@@H](CCCCN)NC(=O)[C@H](Cc2ccccc2)NC(=O)[C@@H]2CCCN2C(=O)[C@@H](Cc2ccccc2)NC(=O)[C@H](Cc2ccc(O)cc2)NC(=O)[C@H](CCCN)NC(=O)[C@H](C(C)C)NC(=O)[C@H](Cc2ccc(O)cc2)NC(=O)[C@H](CCCCN)NC1=O,4 µg/mL,32 µg/mL,16 µg/mL,4 µg/mL,128 µg/mL,32,–,–,–,–,–
CCCNC(=O)C[C@@H]1NC(=O)[C@@H](CCCNC(=N)N)NC(=O)[C@H](Cc2ccccc2)NC(=O)[C@@H]2CCCN2C(=O)[C@@H](Cc2ccccc2)NC(=O)[C@@H](CC(C)C)NC(=O)[C@H](CCCN)NC(=O)[C@H](C(C)C)NC(=O)[C@H](Cc2ccc(O)cc2)NC(=O)[C@H](CCCCN)NC1=O,8 µg/mL,32 µg/mL,16 µg/mL,8 µg/mL,128 µg/mL,16,–,–,–,–,–
CCCNC(=O)C[C@@H]1NC(=O)[C@@H](Cc2ccccc2)NC(=O)[C@H](Cc2ccccc2)NC(=O)[C@@H]2CCCN2C(=O)[C@@H](Cc2ccccc2)NC(=O)CN(C)C(=O)[C@H](CCCN)NC(=O)[C@H](C(C)C)NC(=O)[C@H](Cc2ccc(O)cc2)NC(=O)[C@@H](Cc2ccccc2)NC1=O,32 µg/mL,32 µg/mL,–,–,–,–,–,–,–,–,–
CCCNC(=O)C[C@H]1NC(=O)[C@@H](CCCNC(=N)N)NC(=O)[C@H](Cc2ccccc2)NC(=O)[C@@H]2CCCN2C(=O)[C@@H](Cc2ccccc2)NC(=O)[C@@H]2CCCN2C(=O)[C@H](CCCN)NC(=O)[C@H](C(C)C)NC(=O)[C@H](Cc2ccc(O)cc2)NC(=O)[C@@H](C)NC1=O,–,–,–,–,514 µg/mL,1024,0.5 µg/mL,inactive,inactive,inactive,–
CCCNC(=O)C[C@@H]1NC(=O)[C@@H](CCCNC(=N)N)NC(=O)[C@H](Cc2ccccc2)NC(=O)[C@@H]2CCCN2C(=O)[C@@H](Cc2ccccc2)NC(=O)[C@@H]2CCCN2C(=O)[C@H](CCCN)NC(=O)[C@H](C(C)C)NC(=O)[C@H](Cc2ccc(O)cc2)NC(=O)[C@@H](C)NC1=O,> 32 µg/mL,32 µg/mL,–,–,–,–,–,inactive,inactive,inactive,inactive
CCCNC(=O)C[C@@H]1NC(=O)[C@@H](Cc2ccccc2)NC(=O)[C@H](Cc2ccccc2)NC(=O)[C@@H]2CCCN2C(=O)[C@@H](Cc2ccccc2)NC(=O)CNC(=O)[C@H](CCCN)NC(=O)[C@H](C(C)C)NC(=O)[C@H](Cc2ccc(O)cc2)NC(=O)[C@H](CCCCN)NC1=O,8 µg/mL,–,32 µg/mL,16 µg/mL,64 µg/mL,8,–,inactive,–,–,–
CCCNC(=O)C[C@@H]1NC(=O)[C@@H](CCCNC(=N)N)NC(=O)[C@H](Cc2ccccc2)NC(=O)[C@@H]2CCCN2C(=O)[C@@H](Cc2ccccc2)NC(=O)[C@@H](CC(N)=O)NC(=O)[C@H](CCCN)NC(=O)[C@H](C(C)C)NC(=O)[C@H](Cc2ccc(O)cc2)NC(=O)[C@@H](CC(C)C)NC1=O,8 µg/mL,32 µg/mL,–,–,–,–,–,–,–,–,–
CCCNC(=O)C[C@H]1NC(=O)[C@@H](CCCNC(=N)N)NC(=O)[C@H](Cc2ccccc2)NC(=O)[C@@H]2CCCN2C(=O)[C@@H](Cc2ccccc2)NC(=O)[C@H](Cc2ccc(F)cc2)NC(=O)[C@H](CCCN)NC(=O)[C@H](C(C)C)NC(=O)[C@H](Cc2ccc(O)cc2)NC(=O)CNC1=O,–,–,–,–,–,8,–,–,–,–,–
CCCNC(=O)C[C@@H]1NC(=O)[C@@H](CCCCN)NC(=O)[C@H](Cc2ccccc2)NC(=O)[C@@H]2CCCN2C(=O)[C@@H](Cc2ccccc2)NC(=O)[C@@H]2CCCN2C(=O)[C@H](CCCN)NC(=O)[C@H](C(C)C)NC(=O)[C@H](Cc2ccc(O)cc2)NC(=O)[C@H](Cc2ccc(F)cc2)NC1=O,> 32 µg/mL,32 µg/mL,–,–,–,–,–,inactive,inactive,inactive,inactive
CCCNC(=O)C[C@H]1NC(=O)[C@@H](CCCCN)NC(=O)[C@H](Cc2ccccc2)NC(=O)[C@@H]2CCCN2C(=O)[C@@H](Cc2ccccc2)NC(=O)[C@@H]2CCCN2C(=O)[C@H](CCCN)NC(=O)[C@H](C(C)C)NC(=O)[C@H](Cc2ccc(O)cc2)NC(=O)[C@H](Cc2ccc(F)cc2)NC1=O,4 µg/mL,32 µg/mL,8 µg/mL,32 µg/mL,128 µg/mL,32,–,–,–,–,–
CCCNC(=O)C[C@@H]1NC(=O)[C@@H](CCCNC(=N)N)NC(=O)[C@H](Cc2ccccc2)NC(=O)[C@@H]2CCCN2C(=O)[C@@H](Cc2ccccc2)NC(=O)[C@H](Cc2ccc(F)cc2)NC(=O)[C@H](CCCN)NC(=O)[C@H](C(C)C)NC(=O)[C@H](Cc2ccc(O)cc2)NC(=O)CNC1=O [listing 2 of 2 here],1 µg/mL,4 µg/mL,2 µg/mL,1 µg/mL,–,–,–,–,–,–,–
CCCNC(=O)C[C@@H]1NC(=O)[C@@H](CCCNC(=N)N)NC(=O)[C@H](Cc2ccccc2)NC(=O)[C@@H]2CCCN2C(=O)[C@@H](Cc2ccccc2)NC(=O)[C@H](Cc2ccc(F)cc2)NC(=O)[C@H](CCCN)NC(=O)[C@H](C(C)C)NC(=O)[C@H](Cc2ccc(O)cc2)NC(=O)[C@H](CO)NC1=O,2 µg/mL,16 µg/mL,8 µg/mL,2 µg/mL,16 µg/mL,8,–,–,–,–,–
CCCNC(=O)C[C@@H]1NC(=O)[C@@H](CCCNC(=N)N)NC(=O)[C@H](Cc2ccccc2)NC(=O)[C@@H]2CCCN2C(=O)[C@@H](Cc2ccccc2)NC(=O)[C@H](Cc2ccc(F)cc2)NC(=O)[C@H](CCCN)NC(=O)[C@H](C(C)C)NC(=O)[C@H](Cc2ccc(O)cc2)NC(=O)[C@H](CCCNC(=N)N)NC1=O,1 µg/mL,8 µg/mL,8 µg/mL,4 µg/mL,8 µg/mL,4,–,–,–,–,–
CCCNC(=O)C[C@H]1NC(=O)[C@@H](CCCCN)NC(=O)[C@H](Cc2ccccc2)NC(=O)[C@@H]2CCCN2C(=O)[C@@H](Cc2ccccc2)NC(=O)[C@H](Cc2ccc(O)cc2)NC(=O)[C@H](CCCN)NC(=O)[C@H](C(C)C)NC(=O)[C@H](Cc2ccc(O)cc2)NC(=O)[C@H](CCCCN)NC1=O,2 µg/mL,16 µg/mL,16 µg/mL,4 µg/mL,64 µg/mL,32,–,–,–,–,–
